# Assay results taken from ChEMBL document CHEMBL4130378, “Discovery of pentacyclic triterpene 3β-ester derivatives as a new class of cholesterol ester transfer protein inhibitors” (Eur J Med Chem, 2017).
# pIC50: −log10 of the molar value.
# How the values were obtained:
# [1] = molecular target: T1, Cholesteryl ester transfer protein (Homo sapiens, UniProt P11597); assay: Inhibition of recombinant human CETP after 3 hrs using fluorescent cholesteryl containing HDL after 3 hrs by fluorescence assay; conditions: for pIC50: read-out: IC50
# T1 sequence (P11597 whole entry): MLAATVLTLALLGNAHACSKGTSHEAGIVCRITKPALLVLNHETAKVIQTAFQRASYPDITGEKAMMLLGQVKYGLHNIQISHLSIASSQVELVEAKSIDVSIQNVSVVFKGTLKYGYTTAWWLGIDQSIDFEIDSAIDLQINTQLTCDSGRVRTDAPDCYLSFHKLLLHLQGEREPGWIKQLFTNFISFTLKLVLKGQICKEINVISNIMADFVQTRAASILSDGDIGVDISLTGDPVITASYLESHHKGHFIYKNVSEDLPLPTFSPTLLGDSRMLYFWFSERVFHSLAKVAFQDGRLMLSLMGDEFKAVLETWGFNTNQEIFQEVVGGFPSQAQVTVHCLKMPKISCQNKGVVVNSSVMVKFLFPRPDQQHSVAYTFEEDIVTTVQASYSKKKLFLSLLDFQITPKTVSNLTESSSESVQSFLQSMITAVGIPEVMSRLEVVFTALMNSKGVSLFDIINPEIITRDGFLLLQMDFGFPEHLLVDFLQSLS
# [2] = Octanol-water partition coefficient, log P of the compound at pH 7.4 by HPLC based shake flask method; type: physicochemical
# Mus musculus [3] = assay: Hypolipidemic activity in transgenic ap2-CETPTg mouse model assessed as reduction in plasma LDL cholesterol levels at 30 mg/kg, po qd for 14 days measured 2 hrs post dose on day 14 by automated lipid analyzer relative to control; type: functional; parameters: scale not given: the % may be the effect or the level left
# Outline: (§1)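 ap2-CETPTg mice, which express human CETP in adipose tissue. Oral 30 mg/kg once daily for two weeks in DMSO/cremophor/saline 3:4:93. Retro-orbital blood drawn 2 h after the day-14 dose. HDL-C, LDL-C, TG and TC measured on an automated lipid analyzer, mean ± SD (n ≥ 6), versus control group.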
# Cavia porcellus [4] = assay: Hypolipidemic activity in high-fat fed guinea pig model assessed as reduction in plasma LDL cholesterol levels at 30 mg/kg administered via oral gavage as qd for 14 days measured 2 hrs post dose on day 14 relative to control; type: functional; parameters: scale not given: the % may be the effect or the level left
# Outline: (§2)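 Male guinea pigs, 12 weeks old, fed a high-fat diet (2.5% coconut oil, 0.25% cholesterol) for two weeks. Gavage at 30 mg/kg once daily for two weeks while the diet continued. Plasma taken retro-orbitally 2 h after the day-14 dose. HDL-C, LDL-C, TG and TC reported as mean ± SD (n ≥ 6) versus the untreated high-fat model group.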
# Cavia porcellus [5] = assay: Antihyperlipidemic activity in high-fat fed guinea pig model assessed as increase in plasma HDL cholesterol level at 30 mg/kg administered via oral gavage as qd for 14 days measured 2 hrs post dose on day 14 relative to control; type: functional; outline: as §2
# Mus musculus [6] = assay: Induction of plasma total cholesterol levels in transgenic ap2-CETPTg mouse model at 30 mg/kg, po qd for 14 days measured 2 hrs post dose on day 14 by automated lipid analyzer relative to control; type: ADME, organism-based; conditions: in vivo; outline: as §1
# Mus musculus [7] = assay: Induction of plasma triglyceride levels in transgenic ap2-CETPTg mouse model at 30 mg/kg, po qd for 14 days measured 2 hrs post dose on day 14 by automated lipid analyzer relative to control; type: ADME, organism-based; conditions: in vivo; outline: as §1
# [8] = molecular target: T2, Pancreatic triacylglycerol lipase (Sus scrofa, UniProt P00591); assay: Inhibition of porcine pancreatic lipase using 2,3-dimercaptopropan-1-ol tributyrate as substrate preincubated for 5 mins followed by substrate addition measured after 30 mins by colorimetric assay
# T2 sequence (P00591 whole entry): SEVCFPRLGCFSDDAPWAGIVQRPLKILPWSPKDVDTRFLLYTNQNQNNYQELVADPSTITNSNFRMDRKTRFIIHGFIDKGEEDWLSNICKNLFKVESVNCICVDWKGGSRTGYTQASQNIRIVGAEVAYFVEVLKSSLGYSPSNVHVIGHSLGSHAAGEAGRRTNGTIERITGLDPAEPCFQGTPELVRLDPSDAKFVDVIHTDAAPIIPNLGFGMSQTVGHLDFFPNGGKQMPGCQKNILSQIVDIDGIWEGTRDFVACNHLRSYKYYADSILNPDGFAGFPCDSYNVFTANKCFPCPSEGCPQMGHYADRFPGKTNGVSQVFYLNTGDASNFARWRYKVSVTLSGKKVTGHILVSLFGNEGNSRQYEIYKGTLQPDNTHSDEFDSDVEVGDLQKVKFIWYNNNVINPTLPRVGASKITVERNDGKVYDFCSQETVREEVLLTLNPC
# [9] = Cmax in normal fed guinea pig at 30 mg/kg administered via oral gavage by LC-MS/MS analysis; type: ADME, organism-based, Cavia porcellus; parameters: dose 30 mg/kg, route oral; conditions: in vivo
# [10] = Terminal half life in normal fed guinea pig at 30 mg/kg administered via oral gavage by LC-MS/MS analysis; type: ADME, organism-based, Cavia porcellus; conditions: in vivo, read-out: beta t1/2 (converted)
# [11] = MRT (0 to infinity) in normal fed guinea pig at 30 mg/kg administered via oral gavage by LC-MS/MS analysis; type: ADME, organism-based, Cavia porcellus; conditions: in vivo
# [12] = MRT (0 to 48 hrs) in normal fed guinea pig at 30 mg/kg administered via oral gavage by LC-MS/MS analysis; type: ADME, organism-based, Cavia porcellus; conditions: in vivo
# [13] = AUC (0 to 48 hrs) in normal fed guinea pig at 30 mg/kg administered via oral gavage by LC-MS/MS analysis; type: ADME, organism-based, Cavia porcellus; parameters: time < 48 hr, dose 30 mg/kg, route oral; conditions: in vivo
# Cavia porcellus [14] = assay: Drug level in normal fed guinea pig treated with 3-beta-[(2-Carboxyphenyl)carbonyloxy]-olean-12-en-28-oic acid at 30 mg/kg administered via oral gavage by LC-MS/MS analysis; type: ADME, organism-based; conditions: in vivo
# [15] = AUC (0 to infinity) in normal fed guinea pig at 30 mg/kg administered via oral gavage by LC-MS/MS analysis; type: ADME, organism-based, Cavia porcellus; parameters: dose 30 mg/kg, route oral, time infinity; conditions: in vivo
# [16] = Tmax in normal fed guinea pig at 30 mg/kg administered via oral gavage by LC-MS/MS analysis; type: ADME, organism-based, Cavia porcellus; conditions: in vivo
compound,measurement,setting,value
CC(=O)O[C@H]1CC[C@]2(C)[C@H]3CC=C4[C@@H]5CC(C)(C)CC[C@]5(C(=O)O)CC[C@@]4(C)[C@]3(C)CC[C@H]2C1(C)C [ACETYL OLEANOLIC ACID],IC50,[1],Not Active
COc1cc(F)c(C(C)C)cc1-c1ccc(C(F)(F)F)cc1CN1C(=O)O[C@H](c2cc(C(F)(F)F)cc(C(F)(F)F)c2)[C@@H]1C [ANACETRAPIB],logD,[2],0.73
same,Activity,Mus musculus [3],40.4%
same,Activity,Cavia porcellus [4],30.2%
same,Activity,Cavia porcellus [5],82.2%
same,Activity,Mus musculus [6],17.8%
same,Activity,Mus musculus [7],4.7%
C=C(C)[C@@H]1CC[C@]2(C(=O)O)CC[C@]3(C)[C@H](CC[C@@H]4[C@@]5(C)CC[C@H](O)C(C)(C)[C@@H]5CC[C@]43C)[C@@H]12 [BETULINIC ACID],IC50,[1],Not Active
CCC(CC)CC1(C(=O)Nc2ccccc2SC(=O)C(C)C)CCCCC1 [DALCETRAPIB],logD,[2],0.92
Cc1cc(C)c2c(c1)[C@@H](N(Cc1cc(C(F)(F)F)cc(C(F)(F)F)c1)c1nnn(C)n1)CCCN2C[C@H]1CC[C@H](C(=O)O)CC1 [EVACETRAPIB],logD,[2],0.51
CC1(C)CC[C@]2(C(=O)O)CC[C@]3(C)C(=CC[C@@H]4[C@@]5(C)CC[C@H](OC(=O)CCC(=O)O)C(C)(C)[C@@H]5CC[C@]43C)[C@@H]2C1 [OLEANOLIC ACID 3-O-SUCCINATE],pIC50,[1],5.37
CC1(C)CC[C@]2(C(=O)O)CC[C@]3(C)C(=CC[C@@H]4[C@@]5(C)CC[C@H](O)C(C)(C)[C@@H]5CC[C@]43C)[C@@H]2C1 [OLEANOLIC_ACID],pIC50,[8],3.74
same,Cmax,[9],52.2 ng/mL
same,half-life,[10],11.7 h
same,MRT inf,[11],15 h
same,MRT last,[12],11.7 h
same,AUC(0-t) at 48 h,[13],291 ng·h/mL
same,Drug metabolism,Cavia porcellus [14],Metabolite_Detected
same,AUC(0-inf),[15],312 ng·h/mL
same,Tmax,[16],0.75 h
CCOC(=O)N1c2ccc(C(F)(F)F)cc2[C@@H](N(Cc2cc(C(F)(F)F)cc(C(F)(F)F)c2)C(=O)OC)C[C@H]1CC [TORCETRAPIB],logD,[2],1.05
C[C@H]1[C@H](C)CC[C@]2(C(=O)O)CC[C@]3(C)C(=CC[C@@H]4[C@@]5(C)CC[C@H](O)C(C)(C)[C@@H]5CC[C@]43C)[C@H]12 [URSOLIC ACID],pIC50,[1],4.33
